Compound activity deposited in PubChem BioAssay by several laboratories.
Smad3 inh – Smad3 (human) transcription factor binding inhibition; TR-FRET Smad3/Dy647-FoxH1 peptide binding, europium anti-His; inhibition, % at 25 µM; 88,000 compounds, 0.29% hits; AID 630;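 active = compounds that reduce the energy-transfer binding signal between the protein and its labelled peptide by more than half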;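 note: 0% = Smad3 plus labelled peptide maximal FRET and 100% = peptide-only background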
Mac1 fbg inh – inhibitors of human CD11b/CD18 binding to fibrinogen | AID 1497 | 93,000 compounds, 0.54% hits | inhibition, % at 10 µM | P05107+P11215 | K562 CD11b/CD18 adhesion to fibrinogen, ATPlite luminescence; Mn2+ added to activate the integrin;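 active = primary inhibition of 50% or more at 10 µM, then 40% or more on retest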
Target sequence (P05107 whole entry, looked up, other chains not shown): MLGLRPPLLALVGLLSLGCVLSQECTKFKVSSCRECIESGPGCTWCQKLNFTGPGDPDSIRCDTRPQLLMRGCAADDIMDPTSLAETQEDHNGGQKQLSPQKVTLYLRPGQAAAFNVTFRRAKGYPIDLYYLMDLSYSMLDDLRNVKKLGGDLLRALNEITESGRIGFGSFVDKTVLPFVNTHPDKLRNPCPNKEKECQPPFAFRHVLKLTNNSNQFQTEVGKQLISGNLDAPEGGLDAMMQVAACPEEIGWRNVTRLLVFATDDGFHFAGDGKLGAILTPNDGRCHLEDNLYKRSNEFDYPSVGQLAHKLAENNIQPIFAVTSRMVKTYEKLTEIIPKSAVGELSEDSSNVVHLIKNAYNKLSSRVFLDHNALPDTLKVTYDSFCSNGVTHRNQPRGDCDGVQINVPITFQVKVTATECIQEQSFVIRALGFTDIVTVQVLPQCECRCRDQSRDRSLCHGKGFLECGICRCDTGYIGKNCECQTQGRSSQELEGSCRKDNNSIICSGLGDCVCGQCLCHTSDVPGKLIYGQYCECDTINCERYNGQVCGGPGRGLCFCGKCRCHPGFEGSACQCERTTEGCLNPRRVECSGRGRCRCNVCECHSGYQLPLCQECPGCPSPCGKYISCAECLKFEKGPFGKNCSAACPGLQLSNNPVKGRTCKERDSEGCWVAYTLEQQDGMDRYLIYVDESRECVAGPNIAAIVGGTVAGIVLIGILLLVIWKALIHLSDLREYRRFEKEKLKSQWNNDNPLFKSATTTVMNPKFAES
Mac1 fbg enh – increases human CD11b/CD18 adhesion to fibrinogen; K562 CD11b/CD18 adhesion to fibrinogen, ATPlite luminescence; activation, % at 10 µM; 93,000 compounds, 0.07% hits;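 active = 10 µM primary screen giving 50% or more activity, confirmed by 40% or more on retest at that dose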
sEH inhibitor – blocks human soluble epoxide hydrolase activity; P34913; recombinant human sEH enzymatic activity assay; inhibition, % at 2 µM; 91,000 compounds, 0.34% hits; in the data active = inhibition above about 80%
sEH activator – increases human soluble epoxide hydrolase activity; P34913; purified human sEH enzymatic activity, activator screen; 91,000 compounds, 0.04% hits; activation, % at 2 µM; in the data active = activation above about 37%
HIV Rev-RRE inh – inhibitors of HIV-1 Rev-RRE RNA interaction; 97,000 compounds, 0.79% hits; inhibition, % at 8 µM; Rev peptide-RRE RNA binding, FRET; P05866;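 active = inhibition above the screen-wide mean plus 3 SD, cut at about 35% in these data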;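 note: 0% = median DMSO wells and 100% = median Neomycin B control wells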
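Assay system: Rev peptide and RRE RNA, both fluorescently labelled; times: 5 min preincubation and 15 min binding, 25 °C; detection: FRET, ex 480 nm, em 540 and 671 nm; read-out basis: % inhibition from 671/540 nm acceptor-to-donor ratio, scaled between controls; benchmarks: DMSO low control, neomycin B high control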
Numbers without * were called inactive; nt = not tested or not shown; [ ] = dose if it differs, or a comment. Compounds with a hit are over-represented: about 1.6% of the library has one in this group of screens.

SMILES	Smad3 inh	Mac1 fbg inh	Mac1 fbg enh	sEH inhibitor	sEH activator	HIV Rev-RRE inh
Cc1ccc(C)c(S(=O)(=O)Nc2ccccc2C(=O)Nc2ccccc2N2CCOCC2)c1	nt	50*	-4	12	-9	9
Cc1ccc(CCNc2ccccc2C)cn1	-1	nt	nt	-10	15	1
CCOc1ccc(C2C=C(c3ccc(C)cc3)Nc3ncnn32)cc1 (configuration not stated)	1	-17	1	nt	nt	30
CC(=O)[C@@]1(N=Nc2ccc(S(N)(=O)=O)cc2)CCOC1=O	52*	nt	nt	nt	nt	nt
O=P(O)(O)O[C@@H]1O[C@H](CO)[C@@H](O)[C@H](O)[C@H]1O	5	nt	nt	nt	nt	nt
CCc1nnc(NC(=O)c2sc3nc4cc(C)ccc4cc3c2N)s1	nt	-11	100*	8	-6	88*[fluorescence artefact?]
CCOC(=O)c1sc(N2C(=O)C(O)=C(C(=O)c3ccco3)C2c2ccccc2)nc1C (configuration not stated)	nt	nt	nt	nt	nt	13
C/C(=N/OC(=O)c1c(F)cccc1F)c1nccs1	nt	-54	-5	-40	39*	2
CCN1CCN(S(=O)(=O)c2cc(OCC(=O)NC3CCCCC3)c(C)cc2Cl)CC1	5	58*	-5	0	2	1
COc1ccc(-c2nc(N)c3ncn([C@H]4O[C@H](CO)[C@@H](O)[C@@H]4O)c3n2)cc1	6	nt	nt	nt	nt	nt
Cc1nc(N)nc2ccccc12	7	nt	nt	nt	nt	nt
Clc1ccccc1-c1nc(N/N=C/c2cccnc2)c2ccccc2n1	-1	nt	nt	0	2	-2
CC(C)(C)OC(=O)[C@H]([C@@H]1N[C@@H](C(=O)O)C(C)(C)S1)N1C(=O)c2ccccc2C1=O	-7	nt	nt	nt	nt	nt
CC(=O)CSCc1ccccn1	29	nt	nt	nt	nt	nt
C[C@@H](N)/C(N)=N\O	5	nt	nt	nt	nt	nt
COc1ccc(N2CCN(CCCn3c(=S)[nH]c4ncccc4c3=O)CC2)cc1	6	62*	3	-1	-1	2
O=C(c1ccco1)[C@@H]1[C@@H]2C(=O)N(c3ccc(Br)cc3)C(=O)[C@@H]2C2c3ccccc3C=CN21 (some centres not stated)	10	-14	14	-1	0	41*
CCn1c(C)c(C(C)=O)c(N2CCN(c3ccccn3)CC2)nc1=S	2	-4	0	18	-13	0
CO[C@@H]1/C=C\O[C@]2(C)Oc3c(C)c(O)c4c(O)c(c(CN5CCN(C)CC5)c(O)c4c3C2=O)NC(=O)C(C)=C/C=C\[C@@H](C)[C@@H](O)[C@H](C)[C@@H](O)[C@H](C)[C@H](OC(C)=O)[C@@H]1C	7	nt	nt	nt	nt	nt
CC1(C)CCC(=O)N[C@H]1CC(=O)C[C@@H]1NC(=O)CCC1(C)C	-2	nt	nt	nt	nt	nt
Cc1ccc(S(=O)(=O)N2CCCN(c3nc4cc(C)ccc4cc3C#N)CC2)cc1	9	nt	nt	17	-12	37*
N#CC1=C(N)Nc2ncnn2C1c1ccc(F)cc1 (configuration not stated)	nt	-6	6	nt	nt	nt
CN(CCO)Cc1ncccc1O	4	nt	nt	nt	nt	nt
Cc1cc2n(c1)CCn1c(C)ccc1-2	7	-16	93	-2	3	46*
CC(C)[C@@H]1O[C@H](/C=C/c2ccccc2)OCC1(C)C	4	nt	nt	nt	nt	nt
SMILES	Smad3 inh	Mac1 fbg inh	Mac1 fbg enh	sEH inhibitor	sEH activator	HIV Rev-RRE inh
COC(=O)c1cc2c(s1)-c1ccccc1OC2	11	-5	2	-38	44*	nt
CCC(CC)NC(=O)COC(=O)c1ccc(OCC(=O)Nc2ccccc2OC)c(OC)c1	nt	3	-2	83*	-83	12
O=C1S/C(=C/c2ccc(N3CCOCC3)o2)C(=O)N1Cc1c(F)cccc1Cl	-6	45	1	-3	0	126*[fluorescence artefact?]
CCCCCC(=O)Nc1ccc2oc(-c3cncc(Br)c3)nc2c1	-13	-14	57	82*	-82	3
O=C(CCN1CCCCC1)N1CCc2c([nH]c3ccccc23)[C@H]1c1cccnc1	-8	nt	nt	nt	nt	nt
O=C(c1cccn2c(=O)c3cc4ccccc4cc3nc12)N1CCN(c2ccccc2)CC1	3	-2	-2	-18	22	44*
CCCn1c(=O)c(C(=O)Nc2nnc(CC)s2)c(O)c2ccccc21	53*[fluorescence artefact?]	15	5	nt	nt	nt
Nc1ccc(N=Nc2ccc(-c3ccc(O)cc3)cc2)c2ccc(S(=O)(=O)O)cc12	17	nt	nt	nt	nt	nt
CN(C)CCCc1c2ccccc2nc2ccc(Cl)cc12	2	nt	nt	nt	nt	nt
CCOC(=O)c1csc(NC(=O)CSc2nnnn2-c2ccc(OC)cc2)n1	nt	-7	-5	nt	nt	-5
